Where a name gives a salt, the structure may show the parent alone.
Assays:
Phytophthora litchii = assay: Antifungal activity against Peronophythora litchii after 8 hrs by conidial germination assay; format: functional, organism-based
How it was run: (§1)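 Conidia from PDA cultures (P. litchii 7-day-old, F. verticillioides 3-day-old), diluted in half-strength PDB, counted and used immediately. Samples in DMSO as 2-fold series; final 0.625 to 80 μg/mL. Incubated 8 h at 30 °C, 150 rpm. Germination scored microscopically (germ tube ≥1.5× spore diameter), >200 conidia per replicate, triplicate. Thiram positive, DMSO negative control. IC50 from logistic nonlinear regression.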

A549 = assay: Cytotoxicity against human A549 cells after 72 hrs by MTT assay; format: functional, cell-based; settings: A549, 72 h
How it was run: (§2)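 MTT colorimetric readout. DMSO stocks serially diluted in culture medium to final 50, 10, 2, 0.4, 0.08 and 0.016 μM, quadruplicate wells per concentration. Adriamycin as positive control. Inhibition rate computed from treated, control and blank OD. IC50 by nonlinear regression of logistic dose–response curves. Means ± SD of three independent experiments.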

HeLa = assay: Cytotoxicity against human HeLa cells after 72 hrs by MTT assay; format: functional, cell-based; how it was run: as §2
MCF7 = assay: Cytotoxicity against human MCF7 cells after 72 hrs by MTT assay; format: functional, cell-based; settings: MCF7, 72 h; how it was run: as §2
Fusarium verticillioides = assay: Antifungal activity against Fusarium verticillioides after 8 hrs by conidial germination assay; format: functional, organism-based; how it was run: as §1

Row | SMILES | IC50 (Phytophthora litchii) | IC50 (Fusarium verticillioides) | IC50 (A549) | IC50 (HeLa) | IC50 (MCF7)
1 | COc1cc(O)c2c(c1)[C@H]1O[C@@H]1CC1=C(O)C(=O)C[C@@H]1C[C@H](C)OC2=O | > 100 µM | > 100 µM | > 10 µM | > 10 µM | > 10 µM
2 | C[C@@H]1C[C@H]2C=CC[C@H](CC(=O)Cc3cc(O)cc(O)c3C(=O)O1)O2 | 41 µM | > 100 µM | 4.1 µM | 3.9 µM | 4.9 µM
3 | C[C@@H]1C/C=C/CC[C@@H](O)CC(=O)Cc2cc(O)cc(O)c2C(=O)O1 | > 100 µM | > 100 µM | > 10 µM | > 10 µM | > 10 µM
4 | C[C@H]1C/C=C/CC(=O)CC/C=C/c2cc(O)cc(O)c2C(=O)O1 | > 100 µM | > 100 µM | 3.9 µM | 3.6 µM | 6.9 µM
5 | COc1cc(O)c2c(c1)[C@H]1O[C@@H]1CC1=C(O)C(=O)C[C@H]1C[C@H](C)OC2=O | > 100 µM | > 100 µM | > 10 µM | > 10 µM | > 10 µM
6 | C[C@@H]1Cc2ccccc2C(=O)Cc2cc(O)cc(O)c2C(=O)O1 | > 100 µM | > 100 µM | > 10 µM | > 10 µM | > 10 µM
7 | COc1cccc2c1C(=O)c1c(O)c3c(c(O)c1C2=O)C[C@@](O)(C(=O)CO)C[C@@H]3O[C@H]1C[C@H](N)[C@H](O)[C@H](C)O1 [DOXORUBICIN HYDROCHLORIDE] |  |  | 0.1 µM | 0.3 µM | 
8 | C[C@@H]1C/C=C/CCCCC(=O)Cc2cc(O)cc(O)c2C(=O)O1 [MONOCILLIN IV] | 33.6 µM | > 100 µM | > 10 µM | > 10 µM | 3.6 µM
9 | C[C@@H]1C[C@H]2O[C@@H]2/C=C\C=C\C(=O)Cc2c(Cl)c(O)cc(O)c2C(=O)O1 [RADICICOL] | 1.4 µM | 8 µM | 0.1 µM | 0.1 µM | 0.4 µM
10 | CN(C)C(=S)SSC(=S)N(C)C [THIRAM] | 4.6 µM | 1.7 µM |  |  | 

Now from value to molecule, other results behind:

Row | IC50 (Phytophthora litchii) | IC50 (Fusarium verticillioides) | SMILES | IC50 (A549) | IC50 (HeLa) | IC50 (MCF7)
11 | 9.2 µM | > 100 µM | C[C@@H]1C/C=C/CC/C=C\C(=O)Cc2cc(O)cc(O)c2C(=O)O1 | 4.1 µM | 3.6 µM | 1.7 µM
12 | 19.3 µM | > 100 µM | CO[C@@H]1CC/C=C/C[C@@H](C)OC(=O)c2c(O)cc(O)cc2CC(=O)C1 | > 10 µM | > 10 µM | > 10 µM
13 | 9.8 µM | > 100 µM | C[C@@H]1C/C=C/CC/C=C/C(=O)Cc2cc(O)cc(O)c2C(=O)O1 | 1.7 µM | 2.7 µM | 4.1 µM
14 | 1.9 µM | 1.1 µM | COc1cc(O)c2c(c1)[C@H]1O[C@@H]1C[C@H](O)[C@H](O)C(=O)/C=C\C[C@H](C)OC2=O [HYPOTHEMYCIN] | 1 µM | 1 µM | 3.3 µM
15 | 12 µM | > 100 µM | C[C@@H]1C[C@H]2O[C@@H]2CC/C=C/C(=O)Cc2cc(O)cc(O)c2C(=O)O1 [MONOCILLIN III] | 2.1 µM | 3.4 µM | > 10 µM
16 | 7.9 µM | > 100 µM | C[C@@H]1C[C@H]2O[C@@H]2/C=C\C=C\C(=O)Cc2cc(O)cc(O)c2C(=O)O1 [MONOCILLIN I] | 2.6 µM | 2.7 µM | 8.1 µM

Source: ChEMBL document CHEMBL4190289, “Antifungal and Cytotoxic β-Resorcylic Acid Lactones from a Paecilomyces Species” (J Nat Prod, 2017)
